≈ marks a conversion by molar mass, not a printed value.
What was measured:
Bacillus subtilis [1] = assay: Antibacterial activity against sigM gene-deficient Bacillus subtilis CU1065 mutant by liquid growth inhibition assay; format: functional
How it was run: (§1)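 Daptomycin MIC by liquid growth inhibition. Overnight cultures diluted 1:100, grown to mid-log, rediluted to 5 × 10^5 CFU/ml in Mueller-Hinton broth with 50 mg/liter Ca2+. At least 10 concentrations near the predicted MIC, plus a no-drug control, added at start; 200 μl. OD600 read every 20 min for 24 h at 37°C with shaking. Inhibition: 24 h OD600 <0.05. MIC is the mode of at least triplicates.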

Bacillus subtilis [2] = assay: Induction of yhcZ gene expression in Bacillus subtilis W168 by microarray analysis; format: functional
How it was run: (§2)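 W168 grown in Ca2+-supplemented Mueller-Hinton broth at 37°C to OD600 0.4, split, and one half exposed to 1 μg/ml daptomycin for 20 min. Total RNA from three biological replicates; cDNA labeled with Alexa Fluor 555/647 and co-hybridized at 42°C for 16–18 h. Genes with summed intensity <20 or SD > mean were dropped. Fold change is treated/untreated signal, from ≥6 spot measurements.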

Bacillus subtilis [3] = assay: Antibacterial activity against sigMWX and pspA gene-deficient Bacillus subtilis CU1065 mutant by liquid growth inhibition assay; format: functional; how it was run: as §1
Bacillus subtilis [4] = assay: Antibacterial activity against sigX gene-deficient Bacillus subtilis CU1065 mutant by liquid growth inhibition assay; format: functional; how it was run: as §1
Bacillus subtilis [5] = assay: Antibacterial activity against liaH and yhcYZ gene-deficient Bacillus subtilis W168 mutant by liquid growth inhibition assay; format: functional; how it was run: as §1
Bacillus subtilis [6] = assay: Antibacterial activity against liaH gene-deficient Bacillus subtilis CU1065 mutant by liquid growth inhibition assay
Bacillus subtilis [7] = assay: Antibacterial activity against sigXM gene-deficient Bacillus subtilis CU1065 double mutant by liquid growth inhibition assay; format: functional; how it was run: as §1
Bacillus subtilis [8] = assay: Decrease in ywfB gene expression in Bacillus subtilis W168 by microarray analysis; format: functional; how it was run: as §2
Bacillus subtilis [9] = assay: Antibacterial activity against mprF gene-deficient Bacillus subtilis CU1065 mutant by liquid growth inhibition assay; format: functional; how it was run: as §1
Bacillus subtilis [10] = assay: Induction of yxjI gene expression in Bacillus subtilis W168 by microarray analysis; format: functional
How it was run: (§3)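 W168 cultures in Mueller-Hinton broth with 50 mg/liter Ca2+, 37°C with shaking, grown to mid-log phase (OD600 0.4) from a 1:1,000 overnight dilution. Split: one half given 1 μg/ml daptomycin for 20 min, the other left untreated. Total RNA from three biological replicates; cDNA labeled with Alexa Fluor 555 or 647 and hybridized 16 to 18 h at 42°C. Induction = treated/untreated signal intensity, duplicate spots on three arrays.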

Bacillus subtilis [11] = assay: Decrease in yitI gene expression in Bacillus subtilis W168 by microarray analysis; format: functional; how it was run: as §2
Bacillus subtilis [12] = assay: Antibacterial activity against liaGFSR gene-deficient Bacillus subtilis W168 mutant by liquid growth inhibition assay; format: functional; how it was run: as §1
Bacillus subtilis [13] = assay: Induction of ydaH gene expression in Bacillus subtilis W168 by microarray analysis; format: functional; how it was run: as §2
Bacillus subtilis [14] = assay: Antibacterial activity against Bacillus subtilis W168 mutant with alteration in membrane composition at 25 degC by liquid growth inhibition assay; format: functional
How it was run: (§4)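 Mid-log cells diluted to 5 × 10^5 CFU/ml in Mueller-Hinton broth with 50 mg/liter Ca2+. At least 10 concentrations near the predicted MIC, plus an untreated control, present from the start. Growth followed by OD600. Inhibition: final 24 h OD600 <0.05. MIC is the mode of at least triplicates.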

Bacillus subtilis [15] = assay: Decrease in yvkN gene expression in Bacillus subtilis W168 by microarray analysis; format: functional; how it was run: as §2
Bacillus subtilis [16] = assay: Induction of yhdL gene expression in Bacillus subtilis W168 by microarray analysis; format: functional; how it was run: as §2
Bacillus subtilis [17] = assay: Antibacterial activity against sigXM and liaIH gene-deficient Bacillus subtilis CU1065 mutant by liquid growth inhibition assay; format: functional; how it was run: as §1
Bacillus subtilis [18] = assay: Decrease in yvzC gene expression in Bacillus subtilis W168 by microarray analysis; format: functional; how it was run: as §2
Bacillus subtilis [19] = assay: Decrease in lmrB gene expression in Bacillus subtilis W168 by microarray analysis; format: functional; how it was run: as §2
Bacillus subtilis [20] = assay: Induction of yuaG gene expression in Bacillus subtilis W168 by microarray analysis; format: functional; how it was run: as §2
Bacillus subtilis [21] = assay: Decrease in yisY gene expression in Bacillus subtilis W168 by microarray analysis; format: functional; how it was run: as §2
Bacillus subtilis [22] = assay: Antibacterial activity against liaH, pspA and sigW gene-deficient Bacillus subtilis CU1065 mutant by liquid growth inhibition assay; format: functional; how it was run: as §1
Bacillus subtilis [23] = assay: Induction of yoeB gene expression in Bacillus subtilis W168 by microarray analysis; format: functional; how it was run: as §2
Bacillus subtilis [24] = assay: Decrease in yvzA gene expression in Bacillus subtilis W168 by microarray analysis; format: functional; how it was run: as §2
Bacillus subtilis [25] = assay: Decrease in yxeM gene expression in Bacillus subtilis W168 by microarray analysis; format: functional; how it was run: as §2
Bacillus subtilis [26] = assay: Induction of liaR gene expression in Bacillus subtilis W168 by microarray analysis; format: functional; how it was run: as §2
Bacillus subtilis [27] = assay: Induction of ywrE gene expression in Bacillus subtilis W168 by microarray analysis; format: functional; how it was run: as §3
Bacillus subtilis [28] = assay: Decrease in ypeB gene expression in Bacillus subtilis W168 by microarray analysis; format: functional; how it was run: as §2
Bacillus subtilis [29] = assay: Antibacterial activity against Bacillus subtilis CU1065 mutant with mprF gene overexpression by liquid growth inhibition assay; format: functional; how it was run: as §1
Bacillus subtilis [30] = assay: Induction of yvrL gene expression in Bacillus subtilis W168 by microarray analysis; format: functional; how it was run: as §3
Bacillus subtilis [31] = assay: Induction of liaS gene expression in Bacillus subtilis W168 by microarray analysis; format: functional; how it was run: as §2
Bacillus subtilis [32] = assay: Antibacterial activity against sigW and pspA gene-deficient Bacillus subtilis CU1065 mutant by liquid growth inhibition assay; format: functional; how it was run: as §1
Bacillus subtilis [33] = assay: Decrease in hutM gene expression in Bacillus subtilis W168 by microarray analysis; format: functional; how it was run: as §2
Bacillus subtilis [34] = assay: Antibacterial activity against ugtP gene-deficient Bacillus subtilis CU1065 mutant by liquid growth inhibition assay; format: functional; how it was run: as §1
Bacillus subtilis [35] = assay: Antibacterial activity against yhcYZ gene-deficient Bacillus subtilis CU1065 mutant by liquid growth inhibition assay; format: functional; how it was run: as §1
Bacillus subtilis [36] = assay: Induction of ywaC gene expression in Bacillus subtilis W168 by microarray analysis; format: functional; how it was run: as §3
Bacillus subtilis [37] = assay: Antibacterial activity against sigXW gene-deficient Bacillus subtilis CU1065 double mutant by liquid growth inhibition assay; format: functional; how it was run: as §1
Bacillus subtilis [38] = assay: Antibacterial activity against mprF and pssA gene-deficient Bacillus subtilis CU1065 mutant by liquid growth inhibition assay; format: functional; how it was run: as §1
Bacillus subtilis [39] = assay: Antibacterial activity against mprF and ugtP gene-deficient Bacillus subtilis CU1065 mutant by liquid growth inhibition assay; format: functional; how it was run: as §1
Bacillus subtilis [40] = assay: Antibacterial activity against wild-type Bacillus subtilis; format: functional; how it was run: as §1
Bacillus subtilis [41] = assay: Induction of rodA gene expression in Bacillus subtilis W168 by microarray analysis; format: functional; how it was run: as §2
Bacillus subtilis [42] = assay: Decrease in ywhE gene expression in Bacillus subtilis W168 by microarray analysis; format: functional; how it was run: as §2
Bacillus subtilis [43] = assay: Antibacterial activity against des gene-deficient Bacillus subtilis W168 mutant with alteration in membrane composition at 25 degC by liquid growth inhibition assay; format: functional; how it was run: as §4
Bacillus subtilis [44] = assay: Decrease in ydgK gene expression in Bacillus subtilis W168 by microarray analysis; format: functional; how it was run: as §2
Bacillus subtilis [45] = assay: Decrease in fabHA gene expression in Bacillus subtilis W168 by microarray analysis; format: functional; how it was run: as §2
Bacillus subtilis [46] = assay: Antibacterial activity against liaIH gene-deficient Bacillus subtilis W168 mutant by liquid growth inhibition assay; format: functional; how it was run: as §1
Bacillus subtilis [47] = assay: Antibacterial activity against sigW gene-deficient Bacillus subtilis CU1065 mutant by liquid growth inhibition assay; format: functional; how it was run: as §1
Bacillus subtilis [48] = assay: Induction of ypbG gene expression in Bacillus subtilis W168 by microarray analysis; format: functional; how it was run: as §2
Bacillus subtilis [49] = assay: Decrease in fabHB gene expression in Bacillus subtilis W168 by microarray analysis; format: functional; how it was run: as §2

## CCCCCCCCCC(=O)N[C@@H](Cc1c[nH]c2ccccc12)C(=O)N[C@H](CC(N)=O)C(=O)N[C@@H](CC(=O)O)C(=O)N[C@@H]1C(=O)NCC(=O)N[C@@H](CCCN)C(=O)N[C@@H](CC(=O)O)C(=O)N[C@H](C)C(=O)N[C@@H](CC(=O)O)C(=O)NCC(=O)N[C@H](CO)C(=O)N[C@@H]([C@H](C)CC(=O)O)C(=O)N[C@@H](CC(=O)c2ccccc2N)C(=O)O[C@@H]1C
Bacillus subtilis [1]
  MIC: 0.8 µg/mL (≈ 0.494 µM)
Bacillus subtilis [2]
  fold change (FC): 2.2
Bacillus subtilis [3]
  MIC: 0.5 µg/mL (≈ 0.309 µM)
Bacillus subtilis [4]
  MIC: 1 µg/mL (≈ 0.617 µM)
Bacillus subtilis [5]
  MIC: 0.2 µg/mL (≈ 0.123 µM)
Bacillus subtilis [6]
  MIC: 0.4 µg/mL (≈ 0.247 µM)
Bacillus subtilis [7]
  MIC: 0.6 µg/mL (≈ 0.37 µM)
Bacillus subtilis [8]
  fold change (FC): 7.9
Bacillus subtilis [9]
  MIC: 0.5 µg/mL (≈ 0.309 µM)
Bacillus subtilis [10]
  fold change (FC): 2.1
Bacillus subtilis [11]
  fold change (FC): 2.9
Bacillus subtilis [12]
  MIC: 0.5 µg/mL (≈ 0.309 µM)
Bacillus subtilis [13]
  fold change (FC): 6.2
Bacillus subtilis [14]
  MIC: 0.7 µg/mL (≈ 0.432 µM)
Bacillus subtilis [15]
  fold change (FC): 26
Bacillus subtilis [16]
  fold change (FC): 2.5
Bacillus subtilis [17]
  MIC: 0.2 µg/mL (≈ 0.123 µM)
Bacillus subtilis [18]
  fold change (FC): 26
Bacillus subtilis [19]
  fold change (FC): 0.5
Bacillus subtilis [20]
  fold change (FC): 2
Bacillus subtilis [21]
  fold change (FC): 0.5
Bacillus subtilis [22]
  MIC: 0.2 µg/mL (≈ 0.123 µM)
Bacillus subtilis [23]
  fold change (FC): 2.1
Bacillus subtilis [24]
  fold change (FC): 10
Bacillus subtilis [25]
  fold change (FC): 0.4
Bacillus subtilis [26]
  fold change (FC): 75
Bacillus subtilis [27]
  fold change (FC): 2.1
Bacillus subtilis [28]
  fold change (FC): 3.1
Bacillus subtilis [29]
  MIC: 1.3 µg/mL (≈ 0.802 µM)
Bacillus subtilis [30]
  fold change (FC): 535
Bacillus subtilis [31]
  fold change (FC): 126
Bacillus subtilis [32]
  MIC: 0.8 µg/mL (≈ 0.494 µM)
Bacillus subtilis [33]
  fold change (FC): 3.2
Bacillus subtilis [34]
  MIC: 0.9 µg/mL (≈ 0.555 µM)
Bacillus subtilis [35]
  MIC: 0.8 µg/mL (≈ 0.494 µM)
Bacillus subtilis [36]
  fold change (FC): 3.5
Bacillus subtilis [37]
  MIC: 0.9 µg/mL (≈ 0.555 µM)
Bacillus subtilis [38]
  MIC: 0.9 µg/mL (≈ 0.555 µM)
Bacillus subtilis [39]
  MIC: 0.6 µg/mL (≈ 0.37 µM)
Bacillus subtilis [40]
  MIC: 1 µg/mL (≈ 0.617 µM)
Bacillus subtilis [41]
  fold change (FC): 2.7
Bacillus subtilis [42]
  fold change (FC): 0.4
Bacillus subtilis [43]
  MIC: 0.4 µg/mL (≈ 0.247 µM)
Bacillus subtilis [44]
  fold change (FC): 0.5
Bacillus subtilis [45]
  fold change (FC): 2.3
Bacillus subtilis [46]
  MIC: 0.4 µg/mL (≈ 0.247 µM)
Bacillus subtilis [47]
  MIC: 0.8 µg/mL (≈ 0.494 µM)
Bacillus subtilis [48]
  fold change (FC): 3.6
Bacillus subtilis [49]
  fold change (FC): 2.8

From ChEMBL document CHEMBL1649137, “Genetic analysis of factors affecting susceptibility of Bacillus subtilis to daptomycin” (2009)
